According to PMC4876717 (ACS chemical neuroscience, 2015):

Legend:
[1] = Lipophilicity, n-octanol/PBS liquid-liquid partition; type: physicochemical; settings: pH 7.4
Procedure, shortened: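 Radiolabelled test compound (~150,000 cpm) shaken with n-octanol (3.0 g) and 0.1 M sodium phosphate-buffered saline pH 7.40 (3.0 g): vortexed 3 min at room temperature, centrifuged 3500 rpm 5 min. Weighed aliquots of each phase gamma-counted. Remaining organic layer repartitioned until logD values were consistent. LogD = log[(cpm/g octanol)/(cpm/g PBS)]. Triplicate.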

[2] = Whole body biodistribution in mice; type: in vivo, ddY mice; settings: for Distribution of radioactivity, blood / Distribution of radioactivity, brain / Distribution of radioactivity, heart / Distribution of radioactivity, kidneys / Distribution of radioactivity, liver / Distribution of radioactivity, lungs / Distribution of radioactivity, muscle / Distribution of radioactivity, small intestine / Distribution of radioactivity, spleen / Distribution of radioactivity, testes: mean ± SD, n = 3
Procedure, shortened: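 Male ddY mice (7 weeks, 34–36 g) given tracer in saline (2 MBq, 0.03 nmol/200 μL) via tail vein. Three mice killed at each time point: 1, 5, 15, 30 and 60 min. Blood, brain, heart, lung, liver, spleen, kidneys, small intestine with contents, muscle and testes removed and weighed. Tissues gamma-counted with decay correction. Uptake expressed as %ID/g wet tissue.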

[3] = PET imaging in rats, brain uptake; type: in vivo, Sprague-Dawley rats
Procedure, shortened: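 Male Sprague-Dawley rats (7 weeks, 210–230 g) under isoflurane (5% induction, 1–2% maintenance). Tail-vein catheter used to inject tracer (40–51 MBq, 0.7–1 nmol/200 μL). Scans: 90 min 3D list mode, 350–750 keV, binned 1 min × 4, 2 min × 8, […]. Filtered back-projection. ROIs on whole brain, cerebral cortex and cerebellum. Decay-corrected SUV from injected activity and body weight. n = 3.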

FAAH [4] = target: T1, FAAH (Rattus norvegicus, UniProt P97612); test: PET blocking study with URB597 in rats; type: in vivo, Sprague-Dawley rats; settings: pretreatment with URB597 3 mg/kg, 30 min iv before injection
T1 sequence (P97612 1-579): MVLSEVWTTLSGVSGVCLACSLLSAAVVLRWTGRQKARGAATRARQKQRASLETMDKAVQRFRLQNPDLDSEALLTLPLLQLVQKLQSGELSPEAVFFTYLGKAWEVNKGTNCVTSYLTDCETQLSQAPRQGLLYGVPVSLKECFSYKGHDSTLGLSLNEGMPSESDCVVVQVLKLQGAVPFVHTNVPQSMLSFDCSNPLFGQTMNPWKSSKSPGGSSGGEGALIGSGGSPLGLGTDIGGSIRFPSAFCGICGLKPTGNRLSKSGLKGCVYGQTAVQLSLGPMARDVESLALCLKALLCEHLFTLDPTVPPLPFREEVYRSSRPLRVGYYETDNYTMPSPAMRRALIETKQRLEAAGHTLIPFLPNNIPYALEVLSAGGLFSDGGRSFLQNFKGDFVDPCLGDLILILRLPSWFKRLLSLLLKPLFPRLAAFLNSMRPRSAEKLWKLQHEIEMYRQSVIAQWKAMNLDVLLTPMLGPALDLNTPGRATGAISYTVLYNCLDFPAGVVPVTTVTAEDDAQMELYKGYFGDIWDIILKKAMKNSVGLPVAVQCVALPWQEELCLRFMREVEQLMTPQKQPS
Procedure, shortened: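 Blocking arm of the rat brain PET, run in male Sprague-Dawley rats under isoflurane. Unlabelled FAAH inhibitor (3.0 mg/kg, in 300 μL saline with 10% ethanol and 5% Tween 80) given 30 min before the tracer (40–51 MBq, 0.7–1 nmol iv). Dynamic 90 min list-mode scan. Regional brain uptake taken as decay-corrected SUV and compared with baseline. Three rats per condition.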

[5] = Radiometabolite analysis in rat plasma and brain homogenate; type: in vivo, Sprague-Dawley rats; settings: 15 min post-tracer injection
Procedure, shortened: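 Sprague-Dawley rats (n = 3) given tracer iv (82 MBq, 1.1 nmol) and killed at 15 min. Plasma separated (15,000 g, 2 min, 4 °C) and deproteinised with equal volume acetonitrile. Brain homogenised in ice-cold acetonitrile/water 1:1 and centrifuged; supernatant recovery >90%. Supernatants run on radio-HPLC (C18, acetonitrile/0.05 M NH4OAc 2:8, 2 mL/min). Parent fraction = parent peak area/total peak area × 100, decay-corrected.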

PgP/Bcrp = test: PET imaging in wild-type and PgP/Bcrp knockout mice; type: in vivo
Procedure, shortened: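 Male […] mice, wild-type and Abcb1a/1b−/−Abcg2−/− (17–18 weeks), set up in the scanner as for the rat scans. Tracer (18 MBq, 0.12 nmol/100 μL) injected via tail-vein line. Dynamic 3D list-mode acquisition for 60 min (1 min × 4, 2 min × 8, 5 min × 8). Regional time-activity curves taken as SUV, processed as for rats. Three mice per genotype.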

[6] = Stability of formulated tracer; type: physicochemical; settings: within 90 min after formulation in saline
[7] = cited from earlier work
FAAH [8] = settings: read-out: IC50 to FAAH in vitro; cited from earlier work
[9] = tested on: triacylglycerol hydrolase (TGH); settings: relative to FAAH; cited from earlier work
[10] = tested on: hydrolytic enzyme KIAA1363; settings: relative to FAAH; cited from earlier work

[11CH3]Oc1ccccc1CCCCCCC(=O)c1ncc(-c2ccccn2)o1 [[^11C]MPPO, 7-(2-[^11C]methoxyphenyl)-1-(5-(pyridin-2-yl)oxazol-2-yl)heptan-1-one]
logD [1]: 3.43 | brain uptake ([2]; mice biodistribution): 0.8 SUV | Distribution of radioactivity, blood ([2]; mice, 1 min after injection): 1.83 ± 0.15 %ID/g | Distribution of radioactivity, brain ([2]; mice, 1 min after injection): 1.87 ± 0.20 %ID/g | Distribution of radioactivity, heart ([2]; mice, 1 min after injection): 6.89 ± 0.60 %ID/g | Distribution of radioactivity, kidneys ([2]; mice, 1 min after injection): 12.64 ± 0.56 %ID/g | Distribution of radioactivity, liver ([2]; mice, 1 min after injection): 9.78 ± 1.10 %ID/g | Distribution of radioactivity, lungs ([2]; mice, 1 min after injection): 17.47 ± 3.88 %ID/g | Distribution of radioactivity, muscle ([2]; mice, 1 min after injection): 1.78 ±0.16 %ID/g | Distribution of radioactivity, small intestine ([2]; mice, 1 min after injection): 3.08 ± 0.29 %ID/g | Distribution of radioactivity, spleen ([2]; mice, 1 min after injection): 2.28 ± 0.50 %ID/g | Distribution of radioactivity, testes ([2]; mice, 1 min after injection): 0.44 ± 0.05 %ID/g | Distribution of radioactivity, blood ([2]; mice, 5 min after injection): 0.75 ± 0.07 %ID/g | Distribution of radioactivity, brain ([2]; mice, 5 min after injection): 2.27 ± 0.16 %ID/g | Distribution of radioactivity, heart ([2]; mice, 5 min after injection): 1.65 ± 0.07 %ID/g | Distribution of radioactivity, kidneys ([2]; mice, 5 min after injection): 17.17 ± 1.67 %ID/g | Distribution of radioactivity, liver ([2]; mice, 5 min after injection): 18.61 ± 2.31 %ID/g | Distribution of radioactivity, lungs ([2]; mice, 5 min after injection): 4.88 ± 0.41 %ID/g | Distribution of radioactivity, muscle ([2]; mice, 5 min after injection): 1.03 ± 0.09 %ID/g | Distribution of radioactivity, small intestine ([2]; mice, 5 min after injection): 7.22 ± 0.89 %ID/g | Distribution of radioactivity, spleen ([2]; mice, 5 min after injection): 1.29 ± 0.22 %ID/g | Distribution of radioactivity, testes ([2]; mice, 5 min after injection): 0.67 ± 0.02 %ID/g | Distribution of radioactivity, blood ([2]; mice, 15 min after injection): 0.38 ± 0.03 %ID/g | Distribution of radioactivity, brain ([2]; mice, 15 min after injection): 1.81 ± 0.09 %ID/g | Distribution of radioactivity, heart ([2]; mice, 15 min after injection): 0.55 ± 0.01 %ID/g | Distribution of radioactivity, kidneys ([2]; mice, 15 min after injection): 13.70 ± 0.69 %ID/g | Distribution of radioactivity, liver ([2]; mice, 15 min after injection): 20.05 ± 1.43 %ID/g | Distribution of radioactivity, lungs ([2]; mice, 15 min after injection): 1.20 ± 0.04 %ID/g | Distribution of radioactivity, muscle ([2]; mice, 15 min after injection): 0.58 ± 0.17 %ID/g | Distribution of radioactivity, small intestine ([2]; mice, 15 min after injection): 18.54 ± 4.00 %ID/g | Distribution of radioactivity, spleen ([2]; mice, 15 min after injection): 0.60 ± 0.03 %ID/g | Distribution of radioactivity, testes ([2]; mice, 15 min after injection): 0.59 ± 0.00 %ID/g | Distribution of radioactivity, blood ([2]; mice, 30 min after injection): 0.34 ± 0.05 %ID/g | Distribution of radioactivity, brain ([2]; mice, 30 min after injection): 1.40 ± 0.15 %ID/g | Distribution of radioactivity, heart ([2]; mice, 30 min after injection): 0.51 ± 0.03 %ID/g | Distribution of radioactivity, kidneys ([2]; mice, 30 min after injection): 9.55 ± 0.65 %ID/g | Distribution of radioactivity, liver ([2]; mice, 30 min after injection): 17.47 ± 1.10 %ID/g | Distribution of radioactivity, lungs ([2]; mice, 30 min after injection): 1.19 ± 0.18 %ID/g | Distribution of radioactivity, muscle ([2]; mice, 30 min after injection): 0.50 ± 0.17 %ID/g | Distribution of radioactivity, spleen ([2]; mice, 30 min after injection): 0.49 ± 0.03 %ID/g | Distribution of radioactivity, testes ([2]; mice, 30 min after injection): 0.48 ± 0.02 %ID/g | Distribution of radioactivity, heart ([2]; mice, 60 min after injection): 0.32 ± 0.03 %ID/g | Distribution of radioactivity, kidneys ([2]; mice, 60 min after injection): 6.20 ± 0.70 %ID/g | Distribution of radioactivity, liver ([2]; mice, 60 min after injection): 13.69 ±0.63 %ID/g | Distribution of radioactivity, lungs ([2]; mice, 60 min after injection): 0.64 ± 0.08 %ID/g | Distribution of radioactivity, muscle ([2]; mice, 60 min after injection): 0.24 ± 0.04 %ID/g | Distribution of radioactivity, small intestine ([2]; mice, 60 min after injection): 13.75 ±3.44 %ID/g | Distribution of radioactivity, spleen ([2]; mice, 60 min after injection): 0.37 ±0.01 %ID/g | Distribution of radioactivity, testes ([2]; mice, 60 min after injection): 0.30 ± 0.03 %ID/g | blood clearance, 1 min/60 min ratio ([2]; mice, blood radioactivity): 6.1 | brain washout, 5 min/60 min ratio ([2]; mice, brain radioactivity): 2.6 | time of peak radioactivity in brain tissues ([3]; rat brain PET, after injection): 1.5 min | highest (peak) radioactivity in cerebellar nuclei ([3]; rat brain PET, baseline): 0.87 SUV | brain washout, 5 min/60 min ratio ([3]; rat whole brain PET): 5.1 | maximum uptake in whole brain ([3]; rat whole brain PET): 0.65 SUV | specificity to FAAH in rat brains (FAAH [4]): modest | metabolism (radioactivity associated with hydrophilic metabolites) ([5]; rat brain homogenates): 75% | metabolism (radioactivity associated with hydrophilic metabolites) ([5]; rat plasma): 90% | peak brain uptake, cerebellum (PgP/Bcrp; PgP/Bcrp KO mice): 1.04 SUV | ratio of KO/WT in AUC, cerebellum (PgP/Bcrp; PgP/Bcrp KO vs wild type mice): 1.2 | ratio of KO/WT in AUC, cerebral cortex (PgP/Bcrp; PgP/Bcrp KO vs wild type mice): 1.2 | substrate for Pgp/Bcrp (PgP/Bcrp; mice, blood-brain barrier): not likely a substrate for Pgp/Bcrp | peak brain uptake, cerebellum (PgP/Bcrp; wild type mice): 0.78 SUV | peak brain uptake, cerebral cortex (PgP/Bcrp; wild type mice): 0.74 SUV | radiolysis after formulation [6]: no radiolysis was observed

O=C(Nc1cccnn1)N1CCC(=Cc2cccc(Oc3ccc(C(F)(F)F)cn3)c2)CC1 [[^11C]PF-04457845]
logD7.4 [7]: 3.48

O=[11C](NC1CCCCC1)Oc1ccc(O)c(-c2ccccc2)c1 [[^11C]CURB]
logD7.4 [7]: 2.8

COc1ccccc1CCCCCCC(=O)c1ncc(-c2ccccn2)o1 [MPPO, 7-(2-methoxyphenyl)-1-(5-(pyridin-2-yl)oxazol-2-yl)heptan-1-one]
IC50 (FAAH [8]): 10 nM | selectivity over triacylglycerol hydrolase (TGH) [9]: greater than 500 fold | selectivity over hydrolytic enzyme KIAA1363 [10]: > 10^5 fold
